Measured values reported in ChEMBL document CHEMBL1141585, “5,5,6-Fused tricycles bearing imidazole and pyrazole 6-methylidene penems as broad-spectrum inhibitors of beta-lactamases” (Bioorg Med Chem, 2008).
The source made the active and inactive calls. The rule behind the calls is not given here.

Assays:
[1] = Inhibition of TEM1 beta-lactamase
In short: (§1)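 Spectrophotometric β-lactamase inhibition assay (Bush method) with nitrocefin as substrate. Tazobactam standard included in each experiment. IC₅₀ derived by curve fitting.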

Escherichia coli [2] = experiment: Antimicrobial activity against Escherichia coli GC 2905 expressing P99 beta-lactamase after 18 to 24 hrs by broth microdilution method; assay type: functional
In short: (§2)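 CLSI broth microdilution in Mueller–Hinton II broth. Serial dilutions of piperacillin alone or piperacillin plus inhibitor; inoculum 10⁵ CFU/ml. Piperacillin + tazobactam run as comparator. MIC read as endpoint.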

Escherichia coli [3] = experiment: Antimicrobial activity against Escherichia coli GC 2906 expressing Imi1 beta-lactamase after 18 to 24 hrs by broth microdilution method; assay type: functional; in short: as §2; also: test concentration or dose not given here
Escherichia coli [4] = experiment: Antimicrobial activity against Escherichia coli GC 2804 expressing imp beta-lactamase after 18 to 24 hrs by broth microdilution method; assay type: functional; in short: as §2; also: test concentration or dose not given here
Escherichia coli [5] = experiment: Antimicrobial activity against Escherichia coli GC 2805 expressing CcrA beta-lactamase after 18 to 24 hrs by broth microdilution method; assay type: functional; in short: as §2
Escherichia coli [6] = experiment: Antimicrobial activity against Escherichia coli GC 2253 expressing IRT2 beta-lactamase after 18 to 24 hrs by broth microdilution method; assay type: functional; in short: as §2; also: test concentration or dose not given here
Enterobacter cloacae [7] = experiment: Antimicrobial activity against Enterobacter cloacae GC 1477 expressing AmpC beta-lactamase after 18 to 24 hrs by broth microdilution method; assay type: functional; in short: as §2; also: test concentration or dose not given here
Enterobacter cloacae [8] = experiment: Antimicrobial activity against Enterobacter cloacae GC 4142 expressing AmpC beta-lactamase after 18 to 24 hrs by broth microdilution method; assay type: functional; in short: as §2; also: test concentration or dose not given here
Enterobacter cloacae [9] = experiment: Antimicrobial activity against Enterobacter cloacae GC 6991 expressing AmpC beta-lactamase after 18 to 24 hrs by broth microdilution method; assay type: functional; in short: as §2; also: test concentration or dose not given here
Enterobacter cloacae [10] = experiment: Antimicrobial activity against Enterobacter cloacae GC 1475 expressing P99 beta-lactamase after 18 to 24 hrs by broth microdilution method; assay type: functional; in short: as §2; also: test concentration or dose not given here
Serratia marcescens [11] = experiment: Antimicrobial activity against Serratia marcescens GC 1781 expressing Sme1 and AmpC beta-lactamase after 18 to 24 hrs by broth microdilution method; assay type: functional; in short: as §2; also: test concentration or dose not given here
Pseudomonas aeruginosa = experiment: Antimicrobial activity against Pseudomonas aeruginosa GC 1764 expressing AmpC beta-lactamase after 18 to 24 hrs by broth microdilution method; assay type: functional; in short: as §2; also: test concentration or dose not given here
[12] = test system: Stenotrophomonas maltophilia; experiment: Antimicrobial activity against Stenotrophomonas maltophilia GC 1721 expressing L1 beta-lactamase after 18 to 24 hrs by broth microdilution method; assay type: functional; in short: as §2; also: test concentration or dose not given here
[13] = Inhibition of Imi1 beta lactamase
[14] = Inhibition of AmpC beta-lactamase; in short: as §1
Escherichia coli [15] = experiment: Antimicrobial activity against Escherichia coli GC 2844 after 18 to 24 hrs by broth microdilution method; assay type: functional; in short: as §2
Escherichia coli [16] = experiment: Antimicrobial activity against Escherichia coli GC 2847 expressing TEM1 beta-lactamase after 18 to 24 hrs by broth microdilution method; assay type: functional; in short: as §2; also: test concentration or dose not given here
Escherichia coli [17] = experiment: Antimicrobial activity against Escherichia coli GC 2920 expressing IRT2 beta-lactamase after 18 to 24 hrs by broth microdilution method; assay type: functional; in short: as §2
Escherichia coli [18] = experiment: Antimicrobial activity against Escherichia coli GC 2883 expressing OXA10 and PSE2 beta-lactamase after 18 to 24 hrs by broth microdilution method; assay type: functional; in short: as §2
Escherichia coli [19] = experiment: Antimicrobial activity against Escherichia coli GC 2894 expressing AmpC beta-lactamase after 18 to 24 hrs by broth microdilution method; assay type: functional; in short: as §2
Serratia marcescens [20] = experiment: Antimicrobial activity against Serratia marcescens GC 4132 expressing AmpC beta-lactamase after 18 to 24 hrs by broth microdilution method; assay type: functional; in short: as §2; also: test concentration or dose not given here
Escherichia coli [21] = experiment: Antimicrobial activity against Escherichia coli GC 2203 after 18 to 24 hrs by broth microdilution method; assay type: functional; in short: as §2
Staphylococcus aureus = experiment: Antimicrobial activity against Staphylococcus aureus GC 2216 after 18 to 24 hrs by broth microdilution method; assay type: functional; in short: as §2; also: test concentration or dose not given here
Escherichia coli [22] = experiment: Antibacterial efficacy against Escherichia coli LSU 80-8 infected ip dosed CD1 mouse model; assay type: functional
In short: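 Female CD-1 mice, five per dose level, five dose levels per compound. Lethal intraperitoneal challenge (10–100 LD₅₀), then intravenous piperacillin alone or piperacillin plus inhibitor at a 4:1 (Pip:Inhibitor) ratio. Survival read at 7 days; ratios from three separate tests pooled; ED₅₀ by probit analysis.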

Row | SMILES | IC50 [1] | MIC (Escherichia coli [2]) | MIC (Escherichia coli [3]) | MIC (Escherichia coli [4]) | MIC (Escherichia coli [5]) | MIC (Escherichia coli [6]) | MIC (Enterobacter cloacae [7]) | MIC (Enterobacter cloacae [8]) | MIC (Enterobacter cloacae [9]) | MIC (Enterobacter cloacae [10]) | MIC (Serratia marcescens [11]) | MIC (Pseudomonas aeruginosa) | MIC [12] | IC50 [14] | MIC (Escherichia coli [15]) | MIC (Escherichia coli [16]) | MIC (Escherichia coli [17]) | MIC (Escherichia coli [18]) | MIC (Escherichia coli [19]) | MIC (Serratia marcescens [20]) | further results
1 | O=C([O-])C1=CS[C@@H]2/C(=C\c3cn4c5c(sc4n3)CCCC5)C(=O)N12.[Na+] | 1.9 nM | 4 µg/mL | 2 µg/mL | < 0.06 µg/mL | > 64 µg/mL | 16 µg/mL | 32 µg/mL | 8 µg/mL | 16 µg/mL | 8 µg/mL | 1 µg/mL | 2 µg/mL | > 64 µg/mL | 0.62 nM | 2 µg/mL | 8 µg/mL | 2 µg/mL | 2 µg/mL | 4 µg/mL | 2 µg/mL | IC50 [13]: 33 nM; MIC (Escherichia coli [21]): 2 µg/mL; MIC (Staphylococcus aureus): < 0.06 µg/mL; ED50 (Escherichia coli [22]): 23.3 mg/kg
2 | Cn1c2ccccc2n2cc(/C=C3/C(=O)N4C(C(=O)[O-])=CS[C@H]34)nc12.[Na+] | 24 nM | 32 µg/mL | 16 µg/mL | < 0.06 µg/mL | > 64 µg/mL | 32 µg/mL | > 64 µg/mL | > 64 µg/mL | 32 µg/mL | 64 µg/mL | 2 µg/mL | 64 µg/mL | > 64 µg/mL | 16 nM | 4 µg/mL | > 64 µg/mL | 4 µg/mL | 64 µg/mL | 32 µg/mL | 16 µg/mL | IC50 [13]: 50 nM; MIC (Escherichia coli [21]): 2 µg/mL; MIC (Staphylococcus aureus): 64 µg/mL
3 | C[C@]1(Cn2ccnn2)[C@H](C(=O)[O-])N2C(=O)C[C@H]2S1(=O)=O.[Na+] [TAZOBACTAM SODIUM] | 100 nM | 64 µg/mL | 2 µg/mL | < 0.06 µg/mL | > 64 µg/mL | 2 µg/mL | > 64 µg/mL | 64 µg/mL | > 64 µg/mL | 64 µg/mL | 0.5 µg/mL | > 64 µg/mL | > 64 µg/mL | 84000 nM | 2 µg/mL | 2 µg/mL | 4 µg/mL | 1 µg/mL | 32 µg/mL | 64 µg/mL | Activity [13]: inactive; MIC (Escherichia coli [21]): 1 µg/mL; MIC (Staphylococcus aureus): 0.5 µg/mL; ED50 (Escherichia coli [22]): 20 mg/kg
4 | O=C([O-])C1=CS[C@@H]2/C(=C\c3cn4c5c(sc4n3)COCC5)C(=O)N12.[Na+] | 2.8 nM | 8 µg/mL | 2 µg/mL | < 0.06 µg/mL | > 64 µg/mL | 16 µg/mL | 16 µg/mL | 8 µg/mL | 16 µg/mL | 8 µg/mL | 1 µg/mL | 4 µg/mL | > 64 µg/mL | 1.5 nM | 2 µg/mL | 4 µg/mL | 2 µg/mL | 4 µg/mL | 2 µg/mL | 2 µg/mL | IC50 [13]: 100 nM; MIC (Escherichia coli [21]): 4 µg/mL; MIC (Staphylococcus aureus): 2 µg/mL; ED50 (Escherichia coli [22]): 25.3 mg/kg
5 | CCN1CCN(C(=O)N[C@@H](C(=O)N[C@@H]2C(=O)N3[C@@H]2SC(C)(C)[C@@H]3C(=O)O)c2ccccc2)C(=O)C1=O [PIPERACILLIN] | – | – | – | – | – | – | – | – | – | – | – | – | – | – | – | – | – | – | – | – | ED50 (Escherichia coli [22]): > 128 mg/kg
6 | O=C([O-])C1=CS[C@@H]2/C(=C\c3cn4c(n3)nc3n4CCCC3)C(=O)N12.[Na+] | 2.4 nM | 2 µg/mL | 64 µg/mL | < 0.06 µg/mL | > 64 µg/mL | 16 µg/mL | > 64 µg/mL | 8 µg/mL | 16 µg/mL | 2 µg/mL | 0.5 µg/mL | 32 µg/mL | > 64 µg/mL | 1.4 nM | 2 µg/mL | 8 µg/mL | 2 µg/mL | 2 µg/mL | 2 µg/mL | 1 µg/mL | IC50 [13]: 14 nM; MIC (Escherichia coli [21]): 1 µg/mL; MIC (Staphylococcus aureus): 0.25 µg/mL; ED50 (Escherichia coli [22]): 32.5 mg/kg
7 | O=C([O-])C1=CS[C@@H]2/C(=C\c3cc4oc5c(n4n3)CCCC5)C(=O)N12.[Na+] | 4 nM | 32 µg/mL | 4 µg/mL | < 0.06 µg/mL | > 64 µg/mL | 16 µg/mL | 64 µg/mL | 32 µg/mL | 32 µg/mL | 32 µg/mL | 2 µg/mL | 64 µg/mL | > 64 µg/mL | 5.5 nM | 2 µg/mL | 16 µg/mL | 4 µg/mL | 8 µg/mL | 32 µg/mL | 8 µg/mL | IC50 [13]: 160 nM; MIC (Escherichia coli [21]): 2 µg/mL; MIC (Staphylococcus aureus): 16 µg/mL
8 | O=C([O-])C1=CS[C@@H]2/C(=C/c3cc4oc5c(n4n3)CCOC5)C(=O)N12.[Na+] | 150 nM | 32 µg/mL | 64 µg/mL | 0.12 µg/mL | > 64 µg/mL | 32 µg/mL | > 64 µg/mL | > 64 µg/mL | 32 µg/mL | 32 µg/mL | 4 µg/mL | 64 µg/mL | > 64 µg/mL | 53 nM | 2 µg/mL | > 64 µg/mL | 8 µg/mL | 16 µg/mL | 32 µg/mL | 32 µg/mL | IC50 [13]: 2900 nM; MIC (Escherichia coli [21]): 2 µg/mL; MIC (Staphylococcus aureus): 64 µg/mL
9 | CCOC(=O)N1CCc2c(oc3cc(/C=C4/C(=O)N5C(C(=O)[O-])=CS[C@H]45)nn23)C1.[Na+] | 1.2 nM | 32 µg/mL | 64 µg/mL | < 0.06 µg/mL | > 64 µg/mL | 16 µg/mL | > 64 µg/mL | 64 µg/mL | 64 µg/mL | 64 µg/mL | 2 µg/mL | > 64 µg/mL | > 64 µg/mL | 4 nM | 2 µg/mL | 32 µg/mL | 4 µg/mL | 8 µg/mL | 64 µg/mL | 8 µg/mL | IC50 [13]: 98 nM; MIC (Escherichia coli [21]): 2 µg/mL; MIC (Staphylococcus aureus): 16 µg/mL
10 | O=C([O-])C1=CS[C@@H]2/C(=C\c3cc4oc5c(n4n3)CCOC5)C(=O)N12.[Na+] | 4.3 nM | 16 µg/mL | 8 µg/mL | < 0.06 µg/mL | > 64 µg/mL | 16 µg/mL | 64 µg/mL | 32 µg/mL | 16 µg/mL | 32 µg/mL | 2 µg/mL | 32 µg/mL | > 64 µg/mL | 4 nM | 2 µg/mL | 32 µg/mL | 2 µg/mL | 8 µg/mL | 16 µg/mL | 8 µg/mL | IC50 [13]: 140 nM; MIC (Escherichia coli [21]): 4 µg/mL; MIC (Staphylococcus aureus): 16 µg/mL
11 | O=C([O-])C1=CS[C@@H]2/C(=C\c3cn4c5c(sc4n3)CCC5)C(=O)N12.[Na+] | 1.4 nM | 4 µg/mL | 2 µg/mL | < 0.06 µg/mL | > 64 µg/mL | 8 µg/mL | 16 µg/mL | 4 µg/mL | 16 µg/mL | 4 µg/mL | 1 µg/mL | 2 µg/mL | > 64 µg/mL | 2.1 nM | 2 µg/mL | 4 µg/mL | 2 µg/mL | 2 µg/mL | 2 µg/mL | 2 µg/mL | MIC (Escherichia coli [21]): 2 µg/mL; MIC (Staphylococcus aureus): 2 µg/mL; ED50 (Escherichia coli [22]): 19 mg/kg
